Data reported in ChEMBL document CHEMBL1156332, “Polysubstituted pyrazoles, part 6. Synthesis of some 1-(4-chlorophenyl)-4-hydroxy-1H-pyrazol-3-carbonyl derivatives linked to nitrogenous heterocyclic ring systems as potential antitumor agents” (2010).

Legend:
Assay type in all cases: functional
A549 = experiment: Growth inhibition of human A549 cells after 48 hrs by sulforhodamine B assay; conditions: A549, 48 h
Procedure, shortened: (§1)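 NCI 60-line panel, five concentrations (0.01–100 µM) from DMSO stock diluted in medium with gentamicin. Cells were plated 24 h before dosing, with time-zero plates fixed at drug addition, then exposed 48 h at 37 °C, 5% CO₂. Adherent cells were fixed with cold TCA (10% final) and suspension cells with 16% TCA. Staining used 0.4% SRB, solubilised in 10 mM Tris and read at 515 nm. GI₅₀ was taken from log concentration–% growth curves.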

HOP-92 = experiment: Growth inhibition of human HOP92 cells after 48 hrs by sulforhodamine B assay; conditions: HOP-92, 48 h; procedure, shortened: as §1
SF-295 = experiment: Growth inhibition of human SF295 cells after 48 hrs by sulforhodamine B assay; conditions: SF-295, 48 h; procedure, shortened: as §1
SNB-75 = experiment: Growth inhibition of human SNB75 cells after 48 hrs by sulforhodamine B assay; conditions: SNB-75, 48 h
Procedure, shortened: (§2)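 Adherent lines plated and held 24 h at 37 °C, 5% CO2, 100% humidity; time-zero plates TCA-fixed at drug addition. Drugs from DMSO stocks were made into five concentrations by 10-fold or half-log serial dilution and applied for 48 h continuous exposure. Cells were fixed with cold TCA (10% final) for 60 min at 4 °C, then stained with 0.4% SRB in 1% acetic acid for 10 min. Dye was solubilized in 10 mM Tris base and read at 515 nm. GI50 was taken from log concentration–growth curves.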

A498 = experiment: Growth inhibition of human A498 cells after 48 hrs by sulforhodamine B assay; conditions: A498, 48 h; procedure, shortened: as §1
ACHN = experiment: Growth inhibition of human ACHN cells after 48 hrs by sulforhodamine B assay; procedure, shortened: as §1
SK-MEL-28 = experiment: Growth inhibition of human SK-MEL-28 cells after 48 hrs by sulforhodamine B assay; conditions: SK-MEL-28, 48 h; procedure, shortened: as §2
NCI-H23 = experiment: Growth inhibition of human NCI-H23 cells after 48 hrs by sulforhodamine B assay; conditions: NCI-H23, 48 h; procedure, shortened: as §1
MDA-MB-468 = experiment: Growth inhibition of human MDA-MB-468 cells after 48 hrs by sulforhodamine B assay; conditions: MDA-MB-468, 48 h; procedure, shortened: as §1
TK-10 = experiment: Growth inhibition of human TK10 cells after 48 hrs by sulforhodamine B assay; conditions: TK-10, 48 h; procedure, shortened: as §2
[1] = Cytotoxicity against human melanoma cells after 48 hrs by sulforhodamine B assay; conditions: Melanoma cell; for CC50: read-out: LC50 (the source's name)
Procedure, shortened: (§3)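 NCI five-dose screen: about 60 human tumour lines grouped into nine subpanels were plated and incubated 24 h before dosing. Compounds went in as DMSO stock and were diluted in medium to five final concentrations (0.01–100 µM). Exposure was 48 h continuous at 37 °C, 5% CO₂, followed by TCA fixation and SRB staining read at 515 nm. Per-line GI₅₀, TGI and LC₅₀ came from log concentration–% growth curves, averaged per subpanel as MG-MID.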

OVCAR-5 = experiment: Growth inhibition of human OVCAR5 cells after 48 hrs by sulforhodamine B assay; conditions: OVCAR-5, 48 h; procedure, shortened: as §1
SK-MEL-5 = experiment: Growth inhibition of human SK-MEL-5 cells after 48 hrs by sulforhodamine B assay; conditions: SK-MEL-5, 48 h; procedure, shortened: as §2
M14 = experiment: Growth inhibition of human M14 cells after 48 hrs by sulforhodamine B assay; conditions: M14, 48 h; procedure, shortened: as §1
[2] = Cytotoxicity against human CNS cancer cells after 48 hrs by sulforhodamine B assay; conditions: Cancer cell lines; procedure, shortened: as §3
HCT-116 = experiment: Growth inhibition of human HCT116 cells after 48 hrs by sulforhodamine B assay; conditions: HCT-116, 48 h; procedure, shortened: as §1
HOP-62 = experiment: Growth inhibition of human HOP62 cells after 48 hrs by sulforhodamine B assay; conditions: HOP-62, 48 h; procedure, shortened: as §1
SK-OV-3 = experiment: Growth inhibition of human SKOV3 cells after 48 hrs by sulforhodamine B assay; conditions: SK-OV-3, 48 h; procedure, shortened: as §2
OVCAR-4 = experiment: Growth inhibition of human OVCAR4 cells after 48 hrs by sulforhodamine B assay; conditions: OVCAR-4, 48 h; procedure, shortened: as §1
HCC 2998 = experiment: Growth inhibition of human HCC2998 cells after 48 hrs by sulforhodamine B assay; conditions: HCC 2998, 48 h; procedure, shortened: as §1
SF-539 = experiment: Growth inhibition of human SF539 cells after 48 hrs by sulforhodamine B assay; conditions: SF-539, 48 h; procedure, shortened: as §2
U-251 = experiment: Growth inhibition of human U251 cells after 48 hrs by sulforhodamine B assay; conditions: U-251, 48 h; procedure, shortened: as §2
COLO 205 = experiment: Growth inhibition of human COLO205 cells after 48 hrs by sulforhodamine B assay; conditions: COLO 205, 48 h; procedure, shortened: as §1
[3] = Cytotoxicity against human prostate cancer cells after 48 hrs by sulforhodamine B assay; conditions: Cancer cell lines; procedure, shortened: as §3
RXF 393 = experiment: Growth inhibition of human […] cells after 48 hrs by sulforhodamine B assay; conditions: RXF 393, 48 h; procedure, shortened: as §1
KM12 = experiment: Growth inhibition of human KM12 cells after 48 hrs by sulforhodamine B assay; conditions: KM12, 48 h; procedure, shortened: as §1
HT-29 = experiment: Growth inhibition of human HT-29 cells after 48 hrs by sulforhodamine B assay; conditions: HT-29, 48 h; procedure, shortened: as §1
SN12C = experiment: Growth inhibition of human SN12C cells after 48 hrs by sulforhodamine B assay; procedure, shortened: as §2
CCRF-CEM = experiment: Growth inhibition of human CCRF-CEM cells after 48 hrs by sulforhodamine B assay; procedure, shortened: as §1
[4] = Growth inhibition of human NCI-H322 cells after 48 hrs by sulforhodamine B assay; conditions: NCI-H322, 48 h; procedure, shortened: as §1
786-0 = experiment: Growth inhibition of human 786-0 cells after 48 hrs by sulforhodamine B assay; conditions: 786-0, 48 h; procedure, shortened: as §1
[5] = Cytotoxicity against human renal cancer cells after 48 hrs by sulforhodamine B assay; conditions: Cancer cell lines; procedure, shortened: as §3
[6] = Cytotoxicity against human breast cancer cells after 48 hrs by sulforhodamine B assay; conditions: Cancer cell lines; procedure, shortened: as §3
UO-31 = experiment: Growth inhibition of human UO31 cells after 48 hrs by sulforhodamine B assay; conditions: UO-31, 48 h; procedure, shortened: as §2
SF-268 = experiment: Growth inhibition of human SF268 cells after 48 hrs by sulforhodamine B assay; conditions: SF-268, 48 h; procedure, shortened: as §1
RPMI-8226 = experiment: Growth inhibition of human RPMI8226 cells after 48 hrs by sulforhodamine B assay; conditions: RPMI-8226, 48 h; procedure, shortened: as §1
MCF7 = experiment: Growth inhibition of human MCF7 cells after 48 hrs by sulforhodamine B assay; conditions: MCF7, 48 h; procedure, shortened: as §1
[7] = Cytotoxicity against human ovarian cancer cells after 48 hrs by sulforhodamine B assay; conditions: Cancer cell lines; procedure, shortened: as §3
LOX IMVI = experiment: Growth inhibition of human LOXIMVI cells after 48 hrs by sulforhodamine B assay; procedure, shortened: as §1
BT-549 = experiment: Growth inhibition of human BT549 cells after 48 hrs by sulforhodamine B assay; conditions: BT-549, 48 h; procedure, shortened: as §1
OVCAR-3 = experiment: Growth inhibition of human OVCAR-3 cells after 48 hrs by sulforhodamine B assay; conditions: OVCAR-3, 48 h; procedure, shortened: as §1

`Cc1c2c(nn1C(=O)c1nn(-c3ccc(Cl)cc3)cc1O)-c1ccccc1CC2` showed a GI50 (A549) of 34 nM, a GI50 (HOP-92) of 52 nM and a GI50 (SF-295) of 20 nM. The GI50 (SNB-75) was 29 nM, the GI50 (A498) was 24 nM and the GI50 (ACHN) was 48 nM. The GI50 (SK-MEL-28) was 92 nM, the GI50 (NCI-H23) was 41 nM and the GI50 (MDA-MB-468) was 262 nM. It also gave a GI50 (TK-10) of 33 nM, a GI50 [1] of 140 nM and a TGI [1] of 52100 nM. The CC50 [1] was 86400 nM, the GI50 (OVCAR-5) was 72 nM and the GI50 (SK-MEL-5) was 370 nM. For the same compound, the GI50 (M14) was 96 nM, the GI50 [2] was 36 nM and the TGI [2] was 69100 nM. The GI50 (HCT-116) was 34 nM, the GI50 (HOP-62) was 44 nM and the GI50 (SK-OV-3) was 160 nM. For the same compound, the GI50 (OVCAR-4) was 264 nM, the GI50 (HCC 2998) was 502 nM and the GI50 (SF-539) was 41 nM. The GI50 (U-251) was 31 nM, the GI50 (COLO 205) was 291 nM and the GI50 [3] was 44 nM. For the same compound, the GI50 (RXF 393) was 47 nM, the GI50 (KM12) was 70 nM and the GI50 (HT-29) was 241 nM. The GI50 (SN12C) was 41 nM, the GI50 (CCRF-CEM) was 57 nM and the GI50 [4] was 54 nM. The GI50 (786-0) was 319 nM, the GI50 [5] was 92 nM and the TGI [5] was 67700 nM. It also gave a GI50 [6] of 82 nM, a TGI [6] of 91700 nM and a GI50 (UO-31) of 99 nM. The GI50 (SF-268) was 48 nM, the GI50 (RPMI-8226) was 38 nM and the GI50 (MCF7) was 121 nM. It also gave a GI50 [7] of 115 nM, a TGI [7] of 83600 nM and a GI50 (LOX IMVI) of 75 nM. For the same compound, the GI50 (BT-549) was 29 nM and the GI50 (OVCAR-3) was 99 nM.
Work on `N#Cc1cnn(C(=O)c2nn(-c3ccc(Cl)cc3)cc2O)c1N` yielded a GI50 (A549) of 200 nM, a GI50 (HOP-92) of 400 nM and a GI50 (SF-295) of 160 nM. The GI50 (SNB-75) was 250 nM, the GI50 (A498) was 170 nM and the GI50 (ACHN) was 320 nM. It also gave a GI50 (SK-MEL-28) of 630 nM, a GI50 (NCI-H23) of 370 nM and a GI50 (MDA-MB-468) of 950 nM. The GI50 (TK-10) was 280 nM, the GI50 [1] was 460 nM and the TGI [1] was 11900 nM. The CC50 [1] was 65000 nM, the GI50 (OVCAR-5) was 640 nM and the GI50 (SK-MEL-5) was 480 nM. For the same compound, the GI50 (M14) was 480 nM, the GI50 [2] was 320 nM and the LC50 [2] was 74700 nM. The TGI [2] was 23100 nM, the GI50 (HCT-116) was 260 nM and the GI50 (HOP-62) was 340 nM. The GI50 (SK-OV-3) was 520 nM, the GI50 (OVCAR-4) was 460 nM and the GI50 (HCC 2998) was 650 nM. The GI50 (SF-539) was 320 nM, the GI50 (U-251) was 290 nM and the GI50 (COLO 205) was 910 nM. The GI50 [3] was 450 nM, the TGI [3] was 13400 nM and the GI50 (RXF 393) was 510 nM. For the same compound, the GI50 (KM12) was 380 nM, the GI50 (HT-29) was 1190 nM and the GI50 (SN12C) was 350 nM. For the same compound, the GI50 (CCRF-CEM) was 280 nM, the GI50 [4] was 440 nM and the GI50 (786-0) was 660 nM. The GI50 [5] was 360 nM, the LC50 [5] was 75000 nM and the TGI [5] was 8990 nM. For the same compound, the GI50 [6] was 430 nM, the LC50 [6] was 64300 nM and the TGI [6] was 14400 nM. It also gave a GI50 (UO-31) of 300 nM, a GI50 (SF-268) of 460 nM and a GI50 (RPMI-8226) of 210 nM. It also gave a GI50 (MCF7) of 360 nM, a GI50 [7] of 500 nM and an LC50 (50% lethal concentration) [7] of 88500 nM. It also gave a TGI [7] of 19600 nM, a GI50 (LOX IMVI) of 440 nM and a GI50 (BT-549) of 290 nM. The GI50 (OVCAR-3) was 550 nM.
